Screens deposited in PubChem BioAssay by several laboratories.
PglD inh – blocks C. jejuni PglD acetyltransferase activity; 0.098% of 360,000 active; AID 602405; inhibition, % at 12.5 µM; purified PglD enzyme, DTNB colorimetric CoA detection; in the data active = inhibition above about 16%, passing the limit was not always enough
ERp5 inh – inhibitors of human ERp5; Q15084; ERp5 insulin aggregation, absorbance 650 nm, 90 min; inhibition, % at 9.99 µM; 0.05% of 350,000 active; AID 651711;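 active = mean replicate inhibition above about 25%, with every replicate also reaching it, limit read from the data, passing the limit was not always enough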
PvdQ inh – P. aeruginosa PvdQ acylase inhibition. 0.063% of 340,000 active. purified PvdQ acylase, fluorescence plate reader. inhibition, % at 10 µM; in the data active = inhibition above about 30%, passing the limit was not always enough;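 note: 0% = vehicle neutral wells and 100% = reference inhibitor wells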
VIM-2 inhibitor – blocks Pseudomonas aeruginosa VIM-2 metallo-beta-lactamase; purified VIM-2, nitrocefin hydrolysis, epi-absorbance fluorescence; AID 1527; 0.89% of 290,000 active; inhibition, % at 5.6 µM;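 active = inhibition above the mean of all tested compounds plus 3 SD, cutoff set per screening run, cut at about 7.5% in these data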;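 note: red hydrolysis product quenches plate fluorescence so inhibitors raise well fluorescence; 0% = enzyme with DMSO and 100% = DMSO without enzyme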
PDI inh – blocks human protein disulfide isomerase activity. PDI insulin aggregation turbidity, A650, 90 min. inhibition, % at 10 µM. P07237. 0.052% of 350,000 active. AID 588391;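 active = mean inhibition across replicates of 30% or more, whatever share of single replicates reach that level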
Target sequence (P07237 whole entry, looked up): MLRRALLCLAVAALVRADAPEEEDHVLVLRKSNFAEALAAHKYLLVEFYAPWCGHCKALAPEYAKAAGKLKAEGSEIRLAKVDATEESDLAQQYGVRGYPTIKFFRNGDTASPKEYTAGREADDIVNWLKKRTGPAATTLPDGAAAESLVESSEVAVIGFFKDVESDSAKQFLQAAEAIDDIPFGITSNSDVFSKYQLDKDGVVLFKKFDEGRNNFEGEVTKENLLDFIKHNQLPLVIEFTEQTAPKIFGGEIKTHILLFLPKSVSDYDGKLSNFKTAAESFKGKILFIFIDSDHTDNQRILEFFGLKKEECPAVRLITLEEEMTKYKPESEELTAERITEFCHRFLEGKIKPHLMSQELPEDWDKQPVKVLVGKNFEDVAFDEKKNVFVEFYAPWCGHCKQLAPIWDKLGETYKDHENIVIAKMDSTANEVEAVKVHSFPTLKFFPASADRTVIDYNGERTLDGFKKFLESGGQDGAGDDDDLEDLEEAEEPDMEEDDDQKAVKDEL
IMP-1 inh-1 – blocks Pseudomonas aeruginosa IMP-1 metallo-beta-lactamase; 0.45% of 290,000 active; inhibition, % at 5.6 µM; purified IMP-1, nitrocefin hydrolysis, epi-absorbance fluorescence;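 active = inhibition above the mean plus 3 SD of all compounds in the same screening run, cut at about 4.5% in these data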;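 note: 0% = IMP-1 with DMSO and 100% = DMSO wells lacking enzyme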
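System: purified recombinant IMP-1 beta-lactamase. Medium: Zinc- and detergent-supplemented HEPES buffer, pH 7.1. Compound: one 5.6 µM dose […]. Schedule: 15 min preincubation plus 25 min reaction at 25 °C. Technique: Epi-absorbance fluorescence, 480 nm excitation, 530 nm emission.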
IMP-1 inh-2 – blocks IMP-1 metallo-beta-lactamase in VIM-2 selectivity screen | shares compounds with VIM-2 inhibitor | 1,300 tested, under 10 active | purified IMP-1, nitrocefin hydrolysis, epi-absorbance fluorescence | inhibition, % at 5.6 µM | AID 1856; call rule not given here;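 note: 0% = enzyme with vehicle and 100% = vehicle without enzyme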
VIM-2 FRET ctr – inhibits VIM-2 in FRET assay to exclude epi-absorbance artifacts | purified VIM-2, CCF2 FRET substrate hydrolysis | inhibition, % at 5.6 µM | 23% of 1,300 active | shares compounds with VIM-2 inhibitor;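 active = inhibition above the mean of all tested compounds plus 3 SD, cut at about 19% in these data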;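 note: 0% = VIM-2 plus DMSO and 100% = no enzyme wells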
TEM-1 counter – blocks E. coli TEM-1 beta-lactamase in VIM-2 selectivity screen; 3% of 1,300 active; shares compounds with VIM-2 inhibitor; Purified TEM-1, nitrocefin hydrolysis, epi-absorbance fluorescence; inhibition, % at 5.6 µM; AID 1866;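 active = inhibition above that campaign's mean inhibition plus 3 SD, cut at about 0.46% in these data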;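 note: 0% = TEM-1 with DMSO and 100% = TEM-1 with 100 µM potassium clavulanate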
VIM-2 inh conf – confirmation of P. aeruginosa VIM-2 metallo-beta-lactamase inhibitors; shares compounds with VIM-2 inhibitor; purified VIM-2, nitrocefin hydrolysis, epi-absorbance; inhibition, % at 5.6 µM; 96% of 1,300 active; AID 2187;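 active = inhibition of the VIM-2 beta-lactamase enzyme above about 11% from the earlier first-round screen, limit read from the data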;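 note: 0% = VIM-2 with DMSO and 100% = buffer wells without enzyme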
* marks the source's active call; other numbers are inactive results; nt = no result given. This is a sample that favours compounds with a hit; in the whole collection about 1% have one here.

SMILES	PglD inh	ERp5 inh	PvdQ inh	VIM-2 inhibitor	PDI inh	IMP-1 inh-1	IMP-1 inh-2	VIM-2 FRET ctr	TEM-1 counter	VIM-2 inh conf
COc1ccc(-c2ccc(SCC(=O)N3CCOCC3)nn2)cc1	3.3	0.9	-11.6	-2.3	-1.1	-0.9	nt	nt	nt	nt
COc1ccc2[nH]c(C(=O)O)c(CCN3C(=O)c4ccc(C(=O)O)cc4C3=O)c2c1	2.0	-1.5	-13.8	70.8*	-4.7	-1.3	-3.2	84.5*	-5.1	75.1*
CC(C)Cn1c(-c2ccccc2F)n[nH]c1=S	4.0	nt	-19.7	19.2*	9.4	1.4	-2.5	30.3*	-7.1	20.9*
COCCSc1nc(N)c2c3c(sc2n1)CN(C)CC3	nt	3.8	-10.0	-2.4	3.2	-1.8	nt	nt	nt	nt
C[C@H](CO)N1C[C@H](C)[C@@H](CN(C)S(=O)(=O)c2ccccc2)Oc2ncc(Br)cc2C1=O	2.8	-3.4	nt	nt	nt	nt	nt	nt	nt	nt
O=C(O)C1Sc2[nH]c(=O)sc2C2c3cc(Cl)ccc3OC(=O)C12 (stereo unspecified)	0.9	nt	-2.9	14.2*	5.9	-1.8	-1.4	41.0*	-7.6	28.8*
CN1CCN(c2ccc(NC(=S)NC(=O)c3cccc4ccccc34)cc2)CC1	4.1	4.8	-18.6	19.6*	1.7	0.8	-2.5	-7.6	-6.2	29.2*
O=[N+]([O-])c1ccc(-c2ccc(/C=N/n3cnnc3)o2)c(Br)c1	3.4	0.3	-6.0	44.6*	7.4	-3.1	-2.2	7.4	-2.5	57.2*
Cc1noc(C)c1S(=O)(=O)Nc1ccc2c(c1)C(=O)N([C@H](C)CO)C[C@@H](C)[C@@H](CN(C)CC1CC1)O2	-1.0	0.3	nt	nt	nt	nt	nt	nt	nt	nt
O=C(O)c1[nH]c2ccc(Cl)cc2c1CCN1C(=O)c2ccccc2C1=O	nt	-7.1	-1.1	65.4*	1.7	-1.3	-1.4	79.3*	-2.0	74.0*
COc1ccc(C(=O)NC(C)c2ccc(-n3ccnc3)cc2)c(OC)c1OC (stereo unspecified)	nt	3.4	-12.7	30.2*	7.1	-1.8	-4.2	-6.3	-6.5	39.8*
CCCN1Cc2cccc(C(=O)Nc3ccc(OC)c(OC)c3)c2C1=O	-2.7	0.6	-9.6	nt	-1.3	nt	nt	nt	nt	nt
S=c1[nH]nc(-c2cc(-c3ccco3)[nH]n2)n1-c1cccc2ccccc12	4.2	nt	-10.0	-1.2	0.3	-2.1	nt	nt	nt	nt
COc1ccc(-c2cc(C(F)(F)F)nc(N3CCN(C)CC3)n2)cc1OC	-2.7	nt	6.5	18.0*	-2.0	0.0	-1.5	0.6	-5.9	30.1*
Cn1c(=O)c2sccc2n2c(CCCC(=O)N3CCN(c4ccccn4)CC3)nnc12	3.2	-2.7	-4.9	13.1*	-5.0	-3.6	-2.8	-1.1	-5.9	19.7*
C[C@@H]1CCCCO[C@@H](CN(C)S(=O)(=O)c2ccccc2)[C@H](C)CN([C@@H](C)CO)C(=O)c2cc(NC(=O)Nc3cccc4ccccc34)ccc2O1	1.9	-8.4	nt	nt	nt	nt	nt	nt	nt	nt
Cc1cc(C)n(Cc2ccc(C(=O)N/N=C/c3ccc(-c4ccc([N+](=O)[O-])cc4)o3)o2)n1	-8.6	-7.0	7.5	41.9*	12.5	-3.9	-1.0	0.9	12.8*	14.4*
Cc1n[nH]c(=S)n1-c1ccc(Cl)cc1	nt	1.6	5.4	-0.4	8.9	-3.7	nt	nt	nt	nt
C[C@@H]1CCCCO[C@@H](CN(C)Cc2ccc3c(c2)OCO3)[C@H](C)CN([C@@H](C)CO)C(=O)c2cc(NC(=O)Nc3cccc4ccccc34)ccc2O1	2.5	nt	nt	nt	nt	nt	nt	nt	nt	nt
Cc1cc(NCCCn2ccnc2)n2ncc(-c3ccccc3)c2n1	-1.7	nt	-5.2	57.1*	4.0	-1.9	-0.7	-14.5	1.4*	73.0*
O=C(O)CCC(=O)N1N=C(c2ccco2)CC1c1cccs1 (stereo unspecified)	nt	-2.3	-2.2	-0.1	3.9	2.4	nt	nt	nt	nt
O=C(c1ccc2c(=O)n(Cc3ccco3)c(=S)[nH]c2c1)N1CCN(Cc2ccccc2)CC1	-0.9	nt	-12.5	-1.5	7.4	-1.8	nt	nt	nt	nt
CCCCn1c(-c2ccco2)n[nH]c1=S	nt	nt	19.0	42.5*	-0.4	-3.9	-2.7	72.1*	-6.6	53.3*
